Env fusion inh = inhibitors of HIV Env-mediated cell fusion. inhibition, % at 12.3 µM. hit rate 1.1% among 360,000. HeLa-JRFL Env/CEM21 cell fusion, luciferase;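 active = mean replicate inhibition score of at least 50 and every replicate individually at or above 50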;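 note: 0% = plate neutral controls and 100% = maraviroc near 300 nM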
N-glyco inh = N-linked glycosylation inhibition; D54 ERlucT glycosylation luciferase reporter, 24 h; percent of 100 nM tunicamycin response; reporter increase, % at 12.5 µM; hit rate 0.23% among 360,000; AID 588692;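 active = mean luciferase reporter signal, scaled so untreated is 0 and the glycosylation-blocking control 100, at or above a set limit in every replicate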;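 note: luciferase carries N-glycosylation sites so blocking glycosylation raises the light; 0% = median of neutral control wells and 100% = median of 100 nM tunicamycin wells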
PglD inh = PglD (C. jejuni) enzyme inhibition | purified PglD enzyme, DTNB colorimetric CoA detection | inhibition, % at 12.5 µM | hit rate 0.098% among 360,000; in the data active = inhibition above about 16%, passing the limit was not always enough
SR-BI HDL uptake = blocks mouse SR-BI lipid uptake from DiI-HDL; Q61009; ldlA[mSR-BI] CHO cells, DiI-HDL uptake fluorescence, 3 h; inhibition, % at 12.5 µM; hit rate 0.96% among 320,000; AID 488896;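 active = mean replicate inhibition of at least 70% and a set share of replicates each scoring 70 or more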;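 note: 0% = median of neutral control wells and 100% = median of positive control wells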
Target sequence (Q61009 whole entry, looked up): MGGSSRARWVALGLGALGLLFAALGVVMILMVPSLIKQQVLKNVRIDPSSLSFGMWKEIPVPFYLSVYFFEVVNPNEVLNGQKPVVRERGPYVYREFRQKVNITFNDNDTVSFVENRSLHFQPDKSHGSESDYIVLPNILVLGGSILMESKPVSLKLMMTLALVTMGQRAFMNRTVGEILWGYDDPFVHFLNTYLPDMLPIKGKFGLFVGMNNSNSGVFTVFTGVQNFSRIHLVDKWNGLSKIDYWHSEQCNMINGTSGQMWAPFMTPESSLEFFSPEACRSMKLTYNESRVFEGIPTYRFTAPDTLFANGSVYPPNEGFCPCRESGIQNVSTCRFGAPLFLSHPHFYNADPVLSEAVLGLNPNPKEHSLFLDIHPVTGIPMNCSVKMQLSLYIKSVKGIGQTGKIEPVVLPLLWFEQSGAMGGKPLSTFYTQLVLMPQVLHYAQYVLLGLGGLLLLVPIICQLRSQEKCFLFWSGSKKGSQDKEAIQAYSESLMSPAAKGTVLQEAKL
SR-BI DiI-HDL act = activators of SR-BI mediated HDL lipid uptake. CHO ldlA[mSR-BI] cells, DiI-HDL uptake fluorescence, 3 h; 100 = double the neutral-control signal. activation, % at 12.5 µM. hit rate 0.096% among 320,000;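 active = mean replicate activation of at least 60% and every replicate at or above 60%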;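 note: 0% = median plate neutral-control signal and 100% = twice that signal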
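Assay system: CHO ldlA[mSR-BI] cells, LDL receptor-null, SR-BI overexpressing; medium: Ham's F12 with 0.5% BSA, HEPES 25 mM, pH 7.4; also added: DiI-HDL 10 µg/mL; timing: 3 h uptake period with compound, 37 °C; signal: DiI fluorescence, bottom read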
Rtt109 HAT inh = C. albicans Rtt109 histone acetyltransferase inhibition; hit rate 0.16% among 330,000; purified Rtt109/Vps75, ThioGlo CoA-SH fluorescence, 4 h; inhibition, % at 34.9 µM;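 active = inhibition of at least 50% in every replicate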
* hit, by the source's call; [ ] = remark or other dose. This is a sample that favours compounds with a hit; in the whole collection about 1.9% have one here.

Results for O=C(Nc1ccc([N+](=O)[O-])cc1)C(=O)Nc1cccc(C(=O)O)c1 ?
Env fusion inh: 115*; N-glyco inh: -14; PglD inh: 7; Rtt109 HAT inh: -1

What do the screens show for `CC12CCC(=O)N1C(C(=O)NNC(=O)COc1ccc(Br)cc1)CS2` (stereo not given)?
Env fusion inh: 1; N-glyco inh: 0; PglD inh: -2; SR-BI HDL uptake: -25; SR-BI DiI-HDL act: 25; Rtt109 HAT inh: -1

What do the screens show for `CCCNC(=O)C[C@H]1CC[C@@H]2[C@H](COc3ccc(NC(=O)NC(C)C)cc3C(=O)N2C)O1`?
PglD inh: 4

Results for CCN(CC)c1ccc(NC(=O)/C=C/c2cc(Br)ccc2OC)cc1 ?
N-glyco inh: 5; SR-BI HDL uptake: 80*; SR-BI DiI-HDL act: -80; Rtt109 HAT inh: 22

How did CC(C)NC(=O)Nc1ccc2c(c1)C(=O)N([C@H](C)CO)C[C@H](C)[C@@H](CN(C)C(=O)Nc1ccccc1)OCCCC[C@H](C)O2 do in these assays?
Env fusion inh: -32[16.7 µM]; PglD inh: -2

Results for COc1ccc(N2CCN(C(=O)Cc3nn(C)c(=O)c4ccccc34)CC2)cc1 ?
Env fusion inh: 61*; N-glyco inh: 0; PglD inh: 2; SR-BI HDL uptake: 16; SR-BI DiI-HDL act: -16; Rtt109 HAT inh: -12

How did COc1ccc([C@H]2CC(=O)C=C(c3cccc(C(C)C)c3)C2)cc1OC do in these assays?
Env fusion inh: 63*; N-glyco inh: -7; PglD inh: 3; SR-BI HDL uptake: 33; SR-BI DiI-HDL act: -33; Rtt109 HAT inh: 8

How did CCOC(=O)c1c(C)cc2c(CO)n[nH]c(=O)c2c1C do in these assays?
Env fusion inh: 56*; N-glyco inh: -3

How did CCn1c(C)c(CS(=O)(=O)c2ccccc2)[nH]c1=O do in these assays?
Env fusion inh: 14; N-glyco inh: 1; SR-BI HDL uptake: -12; SR-BI DiI-HDL act: 12; Rtt109 HAT inh: 119*

Results for COc1ccc(NC(=O)Nc2ccc3c(c2)CC(=O)N([C@H](C)CO)C[C@H](C)[C@H](CN(C)S(=O)(=O)c2cccs2)O3)cc1 ?
Env fusion inh: 70*[16.7 µM]; PglD inh: 2

What do the screens show for `O=C(CN(C(=O)CNC(=O)c1cccs1)c1ccc(F)cc1)NC1CCCC1`?
Env fusion inh: -2; N-glyco inh: -1; PglD inh: 3; Rtt109 HAT inh: -1

What do the screens show for `CC[C@@H]1CC=C[C@H]2[C@H]1C(=O)N(Cc1ccccc1)[C@H]2c1ccc(C(F)(F)F)cc1`?
Env fusion inh: 57*; N-glyco inh: -5; PglD inh: -1; SR-BI HDL uptake: 0; SR-BI DiI-HDL act: 0; Rtt109 HAT inh: 7

Results for CN(C)CC(=O)Nc1ccc2c(c1)[C@H]1C[C@@H](CC(=O)NCc3ccccc3)O[C@@H](CO)[C@H]1O2 ?
Env fusion inh: 3[16.7 µM]; PglD inh: 2

How did CCC(=O)Nc1cc(-c2nn(C)c(=O)c3ccccc23)ccc1OC do in these assays?
Env fusion inh: -8; N-glyco inh: 9; PglD inh: 6; SR-BI HDL uptake: 5; SR-BI DiI-HDL act: -5; Rtt109 HAT inh: -6

What do the screens show for `Cc1cc(C)c(C)c(OC(=O)c2sc(Cl)nc2C)c1`?
N-glyco inh: 38*; SR-BI HDL uptake: 9; SR-BI DiI-HDL act: -9; Rtt109 HAT inh: 2

How did CCN(CC)C(=O)c1cn(C)c(=O)c2cc(OC)c(OC)cc12 do in these assays?
Env fusion inh: -87; N-glyco inh: 2; PglD inh: -1; SR-BI HDL uptake: -16; SR-BI DiI-HDL act: 16; Rtt109 HAT inh: -26

How did COc1ccc(NC(=O)Nc2ccc3c(c2)C(=O)N([C@H](C)CO)C[C@H](C)[C@H](CN(C)Cc2ccc(C(F)(F)F)cc2)OCCCC[C@H](C)O3)cc1 do in these assays?
Env fusion inh: 64*[16.7 µM]; PglD inh: -2

How did CO[C@@H]1CN(C)C(=O)c2cc(NC(=O)NC(C)C)ccc2OC[C@@H](C)NC[C@@H]1C do in these assays?
Env fusion inh: -5[16.7 µM]; PglD inh: -1

What do the screens show for `COc1ccccc1-c1cc(NC=O)c2ncc(-c3cccc(C(=O)N(C)C)c3)n2c1`?
Env fusion inh: 37; N-glyco inh: 41*; PglD inh: -13

What do the screens show for `C[C@H]1CN([C@@H](C)CO)C(=O)c2cc(C#CCN(C)C)cnc2O[C@H]1CN(C)Cc1cccc(C(=O)O)c1`?
Env fusion inh: 16[16.7 µM]; PglD inh: -1

Results for CCOC(=O)C1CCCN(C(=O)c2ccc3c(c2)C(C)(C)CCC3(C)C)CC1 (stereo not given) ?
Env fusion inh: 60*; N-glyco inh: 1; PglD inh: -3

Results for C[C@H](CO)N1C[C@H](C)[C@@H](CN(C)Cc2ccc(-c3ccccc3)cc2)Oc2ccc(NC(=O)Nc3ccc4c(c3)OCO4)cc2CC1=O ?
Env fusion inh: 9[16.7 µM]; PglD inh: -3

How did Oc1ccc2ccccc2c1C1Nc2cccc3cccc(c23)N1 do in these assays?
N-glyco inh: 2; SR-BI HDL uptake: 35; SR-BI DiI-HDL act: -35; Rtt109 HAT inh: 2

What do the screens show for `C[C@H](CO)N1C[C@H](C)[C@H](CN(C)Cc2ccc3c(c2)OCO3)OCCCC[C@H](C)Oc2ccc(NS(=O)(=O)c3ccc(Cl)cc3)cc2C1=O`?
Env fusion inh: -43[16.7 µM]; PglD inh: 7

Results for Cc1ccc(-n2[nH]c(C)c(/C=N/NC(=O)c3ccc(O)cc3O)c2=O)cc1 ?
N-glyco inh: -4; PglD inh: -11; SR-BI HDL uptake: 137*; SR-BI DiI-HDL act: -137; Rtt109 HAT inh: 2

How did c1ccc2c(c1)CCN(c1ncnc3c1[nH]c1ccccc13)C2 do in these assays?
Env fusion inh: 87*; N-glyco inh: -6; PglD inh: -2; SR-BI HDL uptake: 4; SR-BI DiI-HDL act: -4; Rtt109 HAT inh: -4

What do the screens show for `Cc1ccc(/C=C/C(=O)Nc2ccc(S(N)(=O)=O)cc2)o1`?
Env fusion inh: 18; N-glyco inh: 3; SR-BI HDL uptake: -1; SR-BI DiI-HDL act: 1; Rtt109 HAT inh: 11

How did CCOC(=O)[C@]12CCC=C1N(Cc1ccccc1)C(=O)[C@H](CC(=O)NCC13CC4CC(CC(C4)C1)C3)C2 do in these assays?
Env fusion inh: 64*

How did COc1ccc(C(=O)Nc2sc(C)c(-c3ccccc3)c2C#N)cc1OC do in these assays?
Env fusion inh: -87; N-glyco inh: -1; PglD inh: -3; SR-BI HDL uptake: 85*; SR-BI DiI-HDL act: -85; Rtt109 HAT inh: 0

What do the screens show for `CCCNC(=O)N(C)C[C@@H]1Oc2ncc(-c3ccc(OC)cc3)cc2C(=O)N([C@@H](C)CO)C[C@H]1C`?
Env fusion inh: 23[16.7 µM]; PglD inh: -2

How did Cc1noc(C)c1S(=O)(=O)Nc1ccc2c(c1)C(=O)N([C@@H](C)CO)C[C@@H](C)[C@H](CN(C)Cc1ccncc1)OCCCC[C@@H](C)O2 do in these assays?
Env fusion inh: -2[16.7 µM]; PglD inh: -1
